{"source": "ChEMBL document CHEMBL3872233", "about": "“Topical Treatment of Leishmania tropica Infection Using (-)-α-Bisabolol Ointment in a Hamster Model: Effectiveness and Safety Assessment” (J Nat Prod, 2016)", "key": {"Leishmania tropica [1]": {"tested_on": "Leishmania tropica", "assay": "(§1) Antileishmanial activity against Leishmania tropica MHOM/MA/1988/LEM1314 promastigotes infected in Syrian hamster assessed as reduction in lesion thickness at 2 mg/kg administered intralesionally once daily on footpad for 3 weeks starting at week 7 post infection measured 1 week post last dose relative to control", "format": "functional, organism-based", "set-up": "scale not given: the % may be the effect or the level left", "summary_of_the_method": "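L. tropica stationary-phase promastigotes (3 × 10^7 in 50 μL PBS) injected into the left hind footpad. Treatment began at week 7 (+75% footpad thickness) and ran daily for 21 days, n = 10/group. Routes were 50 mg ointment on the lesion (cetyl alcohol/lanolin/petrolatum base), gavage in olive oil, or intralesional meglumine antimoniate 2 mg SbV/kg. Lesion thickness was measured weekly against base-only ointment; sacrifice was 1 week after the last dose.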"}, "Leishmania tropica [2]": {"tested_on": "Leishmania tropica", "assay": "as §1, with “parasite load in foodpad skin” for “lesion thickness”, “dose by qPCR analysis” for “dose”", "format": "functional, organism-based", "set-up": "scale not given: the % may be the effect or the level left", "summary_of_the_method": "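Hamsters were infected in the footpad and treated daily for 21 days from week 7 post-infection, n = 10/group, and sacrificed 1 week after the last dose. Footpad skin, liver and spleen DNA was assayed by L. tropica-specific TaqMan qPCR (chromosome 29 target), in triplicate with 50 ng DNA per 25 μL reaction. Load was interpolated from Ct on a calibration curve of promastigote DNA, relative to base-ointment controls.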"}}, "data": [{"substance": "Meglumine antimoniate; Glucantime", "values": [{"measurement": "Activity", "setting": "Leishmania tropica [1]", "value": 3.2, "unit": "%"}, {"measurement": "Activity", "setting": "Leishmania tropica [2]", "value": 73, "unit": "%"}]}]}
